Experimental findings from ChEMBL document CHEMBL4020703, “Epigallocatechin-3-gallate inhibits bacterial virulence and invasion of host cells” (Bioorg Med Chem, 2017) are described below.

The term IC50 denotes the concentration needed to halve the response being measured.

Data set [1] has as its system Salmonella typhimurium. As to the kind of experiment: Effect on SopE2-CPG2-HA fusion protein expression expressed in Salmonella typhimurium using Glu-CyFur as substrate at 0.39 to 100 uM after 4 hrs by fluorescence assay. The class given is ADME. The settings on record: salmonella enterica subsp. enterica serovar typhimurium. In outline: (§1)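 SopE2-CPG2-HA reporter strain grown overnight at 37 °C in LB (10 g/L NaCl) with 50 μg/mL ampicillin, diluted 1:30, then grown 4 h with compound or DMSO/H2O control (<1% of volume). Bacterial lysates were examined for reporter level.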

The test system of data set [2] is Salmonella enterica subsp. enterica serovar Typhimurium. The data set can be described thus: Inhibition of SPI-1 T3SS in Salmonella typhimurium assessed as reduction in SPI-1 T3SS substrates by measuring SipB protein level at 5 to 100 uM after 4 hrs by Coomassie staining based SDS-PAGE method. In outline: (§2)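 Overnight S. Typhimurium cultures were diluted 1:30 into LB (10 g/L NaCl) and grown 4 h with or without compound. Culture supernatant (1 mL) was precipitated overnight at 4 °C with TCA (10% final). Pellets were spun at 14,000 rpm for 30 min, acetone-washed, and dried. Proteins were resolved on 4–20% SDS-PAGE, Coomassie-stained, and imaged.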

The test system is the same in data set [3]. The data set can be described thus: Inhibition of SPI-1 T3SS in Salmonella typhimurium assessed as reduction in SPI-1 T3SS substrates by measuring FliC protein level at 5 to 100 uM after 4 hrs by Coomassie staining based SDS-PAGE method. In outline:
as §2

Data set [4] has as its system HeLa. As to the kind of experiment: Inhibition of SPI-1 T3SS in Salmonella typhimurium infected in human HeLa cells assessed as reduction in bacterial invasion at 100 uM after 30 mins by immunofluorescence analysis. The class given is cell-based. The settings on record: Salmonella enterica subsp. enterica serovar Typhimurium. In a few lines: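 HeLa cells on glass coverslips were infected and stained as for the flow protocol (MOI 10, 30 min, gentamicin chase, anti-Salmonella serum/AlexaFluor 488), with nuclei counterstained by TOPRO-3. Extracellular bacteria were imaged without permeabilisation or gentamicin.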

The test system of data set [5] is Salmonella enterica subsp. enterica serovar Typhimurium. The data set can be described thus: Inhibition of SPI-1 T3SS in Salmonella typhimurium assessed as reduction in SPI-1 T3SS substrates by measuring FliD protein level at 5 to 100 uM after 4 hrs by Coomassie staining based SDS-PAGE method. In outline: as §2
For data set [6] the test system is unchanged. The data set can be described thus: Inhibition of SPI-1 T3SS in Salmonella typhimurium assessed as reduction in SPI-1 T3SS substrates by measuring SopB protein level at 5 to 100 uM after 4 hrs by Coomassie staining based SDS-PAGE method. In a few lines: as §2
A short description of data set [7]: Inhibition of SPI-1 T3SS in Salmonella typhimurium expressing SopE2-CPG2-HA fusion protein assessed as reduction in type 3 protein secretion using Glu-CyFur as substrate after 4 hrs by fluorescence assay. More on the design: species or system Salmonella enterica subsp. enterica serovar Typhimurium. In a few lines:
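Reporter strain was grown 4 h at 37 °C with compound after a 1:30 dilution, and OD600 was checked. Culture supernatant was mixed with 50 mM Tris, 0.1 mM ZnCl2, pH 7.4, 0.1% Brij-97 and 10 μM Glu-CyFur. Fluorescence (ex 563/em 610 nm) was read kinetically for 2 h. Inhibition came from the rate versus DMSO/H2O control, and IC50 from an exponential decay fit.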

The test system of data set [8] is Salmonella typhimurium. The data set can be described thus: Effect on growth of Salmonella typhimurium at 100 uM. The settings on record: salmonella enterica subsp. enterica serovar typhimurium.
The subject of data set [9] is Salmonella enterica subsp. enterica serovar Typhimurium. The data set can be described thus: Inhibition of SPI-1 T3SS in Salmonella typhimurium assessed as reduction in SPI-1 T3SS substrates by measuring SipA protein level at 5 to 100 uM after 4 hrs by Coomassie staining based SDS-PAGE method. In outline:
as §2

For data set [10], the system named is HeLa. As to the kind of experiment: Inhibition of SPI-1 T3SS in Salmonella typhimurium infected in human HeLa cells assessed as reduction in bacterial invasion at 100 uM after 30 mins by flow cytometry. The class given is cell-based. The conditions noted are these: Salmonella enterica subsp. enterica serovar Typhimurium. In outline:
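Strain IR715 was pre-grown 4 h in LB (1/33 dilution) with compound or DMSO, then added to HeLa cells (DMEM/10% FBS) at MOI 10 with compound. Plates were spun 5 min at 1000×g, infected 30 min at 37 °C, then given gentamicin 100 ug/mL for 30 min. Cells were fixed, saponin-permeabilised, stained with anti-Salmonella serum plus AlexaFluor 488 secondary, and 30,000 cells counted. Values normalised to DMSO; triplicate.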
On the technique in general: A flow cytometer gives signals particle by particle.

For data set [11], the system named is Salmonella enterica subsp. enterica serovar Typhimurium. As to the kind of experiment: Inhibition of SPI-1 T3SS in Salmonella typhimurium assessed as reduction in SPI-1 T3SS substrates by measuring SipC protein level at 5 to 100 uM after 4 hrs by Coomassie staining based SDS-PAGE method. In outline: as §2
Data set [12] concerns Salmonella typhimurium. As to the kind of experiment: Effect on SopE2-CPG2-HA fusion protein expression expressed in Salmonella typhimurium at 0.39 to 100 uM after 4 hrs by Western blot method. The class given is ADME. The settings on record: salmonella enterica subsp. enterica serovar typhimurium. In a few lines: as §1
In general terms: In western blotting, separated proteins are transferred to a membrane and probed.

The test system of data set [13] is Salmonella enterica subsp. enterica serovar Typhimurium. The data set can be described thus: Inhibition of SPI-1 T3SS in Salmonella typhimurium assessed as reduction in SPI-1 T3SS substrates by measuring SipA protein level at 100 uM after 4 hrs by Coomassie staining based SDS-PAGE method. In a few lines:
as §2

The test system is the same in data set [14]. As to the kind of experiment: Inhibition of SPI-1 T3SS in Salmonella typhimurium assessed as reduction in SPI-1 T3SS substrates by measuring SipC protein level at 100 uM after 4 hrs by Coomassie staining based SDS-PAGE method. In a few lines:
as §2

For data set [15] the test system is unchanged. The data set can be described thus: Inhibition of SPI-1 T3SS in Salmonella typhimurium assessed as reduction in SPI-1 T3SS substrates by measuring SipB protein level at 100 uM after 4 hrs by Coomassie staining based SDS-PAGE method. In outline: as §2
The test system is the same in data set [16]. The data set can be described thus: Inhibition of SPI-1 T3SS in Salmonella typhimurium assessed as reduction in SPI-1 T3SS substrates by measuring SopB protein level at 100 uM after 4 hrs by Coomassie staining based SDS-PAGE method. In outline:
as §2

Data set [17] shares this test system. The data set can be described thus: Inhibition of SPI-1 T3SS in Salmonella typhimurium assessed as reduction in SPI-1 T3SS substrates by measuring FliC protein level at 100 uM after 4 hrs by Coomassie staining based SDS-PAGE method. In outline:
as §2

The test system is the same in data set [18]. As to the kind of experiment: Inhibition of SPI-1 T3SS in Salmonella typhimurium assessed as reduction in SPI-1 T3SS substrates by measuring FliD protein level at 100 uM after 4 hrs by Coomassie staining based SDS-PAGE method. In outline:
as §2

The source made the active and inactive calls. The rule behind the calls is not given here.

Take `O=C(O[C@@H]1Cc2c(O)cc(O)cc2O[C@@H]1c1cc(O)c(O)c(O)c1)c1cc(O)c(O)c(O)c1` [EPIGALOCATECHIN GALLATE]: the Activity result in data set [1], in data set [8] and in [12] was “Non-Toxic” throughout. Further, the inhibition result in [2], in data set [6], in data set [9] and in data set [11] was “Dose-dependent effect” throughout. The inhibition entry in data set [3], in data set [4], in [5] and in data set [10] was “Active” throughout. Besides, the IC50 in [7] is 2.15 µM.
For `O=c1cc(-c2ccccc2)oc2cc(O)cc(O)c12`, the inhibition entry in data set [13], in data set [14], in [15], in data set [16], in [17] and in data set [18] was “inactive” in each case.
Regarding `O=C(O[C@@H]1Cc2c(O)cc(O)cc2O[C@@H]1c1ccc(O)c(O)c1)c1cc(O)c(O)c(O)c1`, the inhibition result in [2], in data set [6], in data set [9] and in data set [11] was “Dose-dependent effect” each time. The inhibition result in [3] and in [5] was “Active” throughout.
`O=C(N/N=C/c1cc(Br)cc(Br)c1O)c1ccc([N+](=O)[O-])cc1`: the inhibition entry in data set [2], in [3], in data set [5], in data set [6], in data set [9] and in [11] was “Active” in each case.
Take `O=c1cc(-c2ccccc2)oc2cc(O)c(O)c(O)c12`: the inhibition entry in [2], in data set [3], in [5], in data set [6], in data set [9] and in data set [11] was “Active” each time.
